Only some compounds are listed: those with a hit (about 4% of all), similar ones and a draw of the others.
PHOSPHO1 inh: PHOSPHO1 (human) inhibition | inhibition, % at 13.3 µM | recombinant PHOSPHO1, absorbance phosphatase assay | 1.1% of 290,000 active | AID 1565; in the data active means inhibition above about 60%
Target sequence (Q8TCT1 whole entry, looked up): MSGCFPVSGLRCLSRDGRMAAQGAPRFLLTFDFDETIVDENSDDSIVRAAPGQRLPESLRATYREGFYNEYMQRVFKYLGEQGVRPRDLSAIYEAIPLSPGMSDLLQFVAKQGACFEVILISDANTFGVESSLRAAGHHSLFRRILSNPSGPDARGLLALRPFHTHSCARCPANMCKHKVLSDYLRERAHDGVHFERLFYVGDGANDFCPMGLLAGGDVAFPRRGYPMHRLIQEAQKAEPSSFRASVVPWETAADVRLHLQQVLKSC
KCNK3 block: human KCNK3 channel inhibition, primary screen | B-score at 10 µM | CHO-KCNK3 thallium flux, FluxOR fluorescence; stronger effect = lower value | AID 602410 | O14649 | 0.84% of 340,000 active;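 active means B-score under library mean minus 4 SD, starting fluorescence ratio at most library mean plus 5 SD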;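 further: more negative B-score means stronger inhibition of thallium flux through KCNK3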
hERG rescue: hERG (human) protection from proarrhythmic block; CHO-hERG, FluxOR thallium flux, dofetilide IC70 present; activation (rescue from dofetilide block), less the hit threshold, % at 10 µM; 0.51% of 310,000 active; AID 1511;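 active means activation above the mean of controls blocked by dofetilide plus 5 SD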;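 further: thallium influx through hERG after potassium depolarization seen as dye fluorescence rise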
KCNQ1 inh: inhibitors of human KCNQ1 potassium channel; CHO-K1 KCNQ1, FluxOR thallium flux fluorescence; stronger effect = higher value; B-score at 10 µM; 1.3% of 310,000 active; AID 2642;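 active means compounds whose thallium flux B-score, printed positive for inhibition, exceeds three library SD while starting fluorescence stays within three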;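 further: channel opened by potassium depolarization with thallium stimulus after 20 min compound exposure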
KCNK9 block: human KCNK9 channel inhibition | HEK293 KCNK9, FluxOR thallium flux fluorescence; stronger effect = lower value | AID 488922 | Q9NPC2 | B-score at 10 µM | 1.2% of 310,000 active;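 active means ratio B-score over 3 SD below the library mean, with starting fluorescence within 5 SD of its mean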;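 further: negative B-score means less thallium flux so channel inhibition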
Target sequence (Q9NPC2 whole entry, looked up): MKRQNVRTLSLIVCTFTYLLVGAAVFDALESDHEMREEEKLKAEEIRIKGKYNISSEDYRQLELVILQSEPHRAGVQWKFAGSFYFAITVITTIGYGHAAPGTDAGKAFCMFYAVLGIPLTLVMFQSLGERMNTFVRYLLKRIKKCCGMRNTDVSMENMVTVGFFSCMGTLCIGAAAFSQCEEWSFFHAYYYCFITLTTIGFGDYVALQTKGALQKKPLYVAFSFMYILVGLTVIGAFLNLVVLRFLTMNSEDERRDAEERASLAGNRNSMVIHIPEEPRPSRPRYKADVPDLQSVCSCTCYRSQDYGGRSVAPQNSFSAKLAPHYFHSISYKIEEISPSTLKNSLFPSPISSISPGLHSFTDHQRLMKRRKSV
KCNQ1 act: potentiates or activates the human KCNQ1 potassium channel | P51787 | CHO-K1 KCNQ1, thallium flux FluxOR fluorescence; stronger effect = higher value | B-score at 10 µM | 0.35% of 310,000 active;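 active means fluorescence ratio B-score, a plate-corrected score, at least three library SD, with initial intensity B-score within 5 SD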
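assay system = KCNQ1-transfected CHO-K1 cells | medium = assay buffer with matched DMSO | probe or stimulus = depolarizing K+/Tl+ stimulus, K2SO4 and Tl2SO4 each 12.5 mM in 5x stock | dosing = single dose | incubation = dye 90 min, compound 20 min, room temperature | detection = kinetic FluxOR fluorescence, 10 s baseline plus 110 s post-stimulus | evaluation = ratio B score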
KCNK3 inh conf: confirmation of human KCNK3 two-pore domain potassium channel inhibitors. shares compounds with KCNK3 block. CHO-KCNK3 thallium flux, FluxOR fluorescence; 0% buffer, 100% carvedilol maximal block. ratio percent of control, % at 10 µM. 99% of 2,400 active;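 active means ratio percent of control, averaged over triplicates, above buffer control mean plus 5 SD, cut at about 64% in these data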;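 further: ratio is the fluorescence rise from min to max over baseline after thallium stimulus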
KCNK3 uninduced: counter-screen for KCNK3 inhibitors: effect in non-induced cells; shares compounds with KCNK3 block; non-induced KCNK3 parental cells, FluxOR thallium flux; stronger effect = lower value; thallium flux ratio (lower = more inhibition) at 10 µM; 40% of 2,400 active; AID 651747;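 active means thallium flux ratio, averaged over three wells, more than 5 SD below the buffer control mean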;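 further: host cells are CHO cells without KCNK3 induction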
Large screens that a line does not name were inactive (follow-up assays come after a bar, where shown).

O=S(=O)(NCc1cc(-c2ccccc2)no1)c1ccccc1	none
Cc1nn(C(C)(C)C)c(OC(=O)C2CCCC2)c1S(=O)(=O)c1ccccc1	KCNK3 block -9.9 | KCNK3 inh conf 90 | KCNK3 uninduced inactive
C/C=C(\C)CN1CCN(c2cc(C)ccc2C)CC1	none
O=C1c2cccc3cccc(c23)C(=O)N1CCc1ccccc1	KCNK3 block -9.6 | KCNK3 inh conf 118 | KCNK3 uninduced inactive
CCCCn1nc(NC(=O)c2cccs2)c2cc3ccccc3nc21	KCNK3 block -9.5 | KCNK3 inh conf 118 | KCNK3 uninduced 0.14
NC(=O)C1CC(=O)N(c2ccc(OCC(=O)Nc3ccc(Cl)cc3)cc2)C1 (configuration not stated)	none
Cc1ccc(/C=C/c2nnc(-c3cccs3)o2)cc1	KCNK3 block -8.8 | KCNK3 inh conf 84 | KCNK3 uninduced inactive
Cc1ccc(C(=O)N2C(=O)C(c3ccccc3)Oc3ccccc32)cc1 (configuration not stated)	none
CCC(CO)Nc1nc2ccc(Cl)cc2c2ccccc12 (configuration not stated)	KCNK3 block -9.2 | KCNK3 inh conf 98 | KCNK3 uninduced inactive
Fc1ccccc1CNc1ncnc2sccc12	none
COC(=O)c1ccc(-c2ccco2)n1Cc1nc(-c2ccc(OC)c(OC)c2)oc1C	none
COc1ccc(-c2nnc(SCC(=O)NCc3ccco3)o2)cc1	none
COc1ccc(OC)c(NC(=O)c2sc3ncnc(N4CCN(c5ccccn5)CC4)c3c2C)c1	KCNK3 block -9.1 | KCNK3 inh conf 104 | KCNK3 uninduced inactive
CCc1nc(Nc2ccc3c(c2)OCO3)c2oc3ccccc3c2n1	none
COC(=O)C1=C(C)N=C2SC(C)C(=O)N2C1c1cccs1 (configuration not stated)	KCNK3 block -12 | KCNK3 inh conf inactive | KCNK3 uninduced inactive
CN(C)S(=O)(=O)c1cccc(NC(=O)COc2ccccc2C(=O)NCc2ccccc2)c1	KCNK3 block -12 (no result: PHOSPHO1 inh, hERG rescue, KCNQ1 inh, KCNK9 block, KCNQ1 act) | KCNK3 inh conf 119 | KCNK3 uninduced 0.16
CCN(c1ccc(OC)cc1)S(=O)(=O)N1CCCC(C(=O)NCc2ccccc2Br)C1 (configuration not stated)	none
CC(=O)c1cccc(N(CC(=O)Nc2ccc(S(=O)(=O)N3CCCC3)cc2)S(C)(=O)=O)c1	KCNK3 block -9.5 | KCNK3 inh conf inactive | KCNK3 uninduced inactive
CC1(C)CC2CC(C)(CN2Cc2c(O)ccc3ccccc23)C1 (configuration not stated)	none
CC(C)c1nc(CNC(=O)C2CCC(=O)N(CCc3cccc(F)c3)C2)cs1 (configuration not stated)	KCNK3 block -11 | KCNK3 inh conf 77 | KCNK3 uninduced inactive
c1ccc(-c2nc(-n3nc4ccccc4n3)nc3ccccc23)cc1	KCNK3 block -14, KCNK9 block -7.9 | KCNK3 inh conf 88 | KCNK3 uninduced 0.15
CCOc1cc(CNc2ccccc2)cc(Br)c1OCc1ccc(F)cc1	KCNK3 block -8.8 | KCNK3 inh conf 84 | KCNK3 uninduced 0.16
Cc1cc2oc(C(=O)N(Cc3ccccc3)C3CCS(=O)(=O)C3)c(C)c2cc1C (configuration not stated)	KCNK3 block -11 | KCNK3 inh conf 92 | KCNK3 uninduced inactive
CCSc1nc2ccccc2n1Cc1cccc([N+](=O)[O-])c1	KCNK3 block -8.8 | KCNK3 inh conf 95 | KCNK3 uninduced inactive
Cc1ccc(C)c(S(=O)(=O)N2CCN(C(=O)c3cc(S(=O)(=O)NCc4ccccc4)ccc3C)CC2)c1	none
O=C1CS/C(=N/N=C2CCCC2)N1	none
S=c1[nH]nc(-c2ccc(Cl)cc2)n1Cc1ccccc1	none
O=C(O)c1ccc(COc2c(F)c(F)cc(F)c2F)cc1	none
Cc1ccc(CN(C)C(=O)c2cccc(S(=O)(=O)N3CCc4ccccc4C3)c2)o1	none (no result: PHOSPHO1 inh, hERG rescue, KCNQ1 inh, KCNK9 block, KCNQ1 act)
O=C(CSCC(=O)N1CCCCC1)OCC(=O)c1c[nH]c2ccccc12	none
Cc1ccc(NC(=O)Nc2cccn(Cc3c(F)cccc3Cl)c2=O)cc1	none
NNC(=O)CSc1nc(-c2ccccc2)nc2c1CCCC2	none
OC(COc1ccccc1)CN(Cc1ccccc1)CC(O)COc1ccccc1 (configuration not stated)	none (no result: PHOSPHO1 inh, hERG rescue, KCNQ1 inh, KCNK9 block, KCNQ1 act)
Oc1ccccc1C1NN=C(c2ccccc2)S1 (configuration not stated)	none (no result: PHOSPHO1 inh)
O=C(Nc1ccc(Cl)cn1)c1ccc2ccccc2n1	KCNK3 block -8.74 | KCNK3 inh conf 93.3 | KCNK3 uninduced inactive
CCOC(=O)CSc1nc2c(c(-c3ccc(C)o3)c1C#N)CCCC2	KCNK3 block -9.3 | KCNK3 inh conf 98 | KCNK3 uninduced inactive
COc1cccc(NC(=O)c2cc3ccccc3o/c2=N\O)c1	KCNK3 block -8.7 | KCNK3 inh conf 125 | KCNK3 uninduced 0.13
CCC(C)c1ccc(NC(=O)C2CC3CCC2C3)cc1 (configuration not stated)	KCNK3 block -9.44, KCNK9 block -6.58 (no result: PHOSPHO1 inh) | KCNK3 inh conf 116.3 | KCNK3 uninduced inactive
Cc1ccccc1NC1=C(Cl)C(=O)OC1OC(=O)c1ccccc1C (configuration not stated)	KCNK3 block -12 | KCNK3 inh conf 128 | KCNK3 uninduced 0.11
CCCc1ccc2oc(C(=O)N(Cc3nccn3C)C(C)C)c(C)c2c1	KCNK3 block -10.6 | KCNK3 inh conf 113.0 | KCNK3 uninduced inactive
CC(C)(O[C@@H]1O[C@H](CO)[C@@H](O)[C@H](O)[C@H]1O)[C@@H]1CC=C(C(=O)O)CC1	none (no result: PHOSPHO1 inh, hERG rescue, KCNQ1 inh, KCNK9 block, KCNQ1 act)
Cc1cc(O)c(C(C)C)cc1C1(c2cc(C(C)C)c(O)cc2C)OC(=O)c2ccccc21	KCNK3 block -9.1 | KCNK3 inh conf 120 | KCNK3 uninduced 0.15
CCN(CC)c1nc(-c2ccccc2)nc2ccccc12	KCNK3 block -9.5 | KCNK3 inh conf 129 | KCNK3 uninduced inactive
Cc1ccc(OCC(=O)N(Cc2cccc(F)c2)C2CCS(=O)(=O)C2)cc1 (configuration not stated)	none
O=C(Oc1ccc(Cl)c2cccnc12)c1ccco1	KCNK3 block -8.9 | KCNK3 inh conf 65 | KCNK3 uninduced inactive

Screens: PubChem, several laboratories
